Assay results gathered from unrelated publications.
Converted amounts (≈) assume the structure as drawn.

COc1cc(O)c(CC=C(C)C)c(O)c1C(=O)/C=C/c1ccc(O)cc1  IC50 (Leishmania tarentolae; parasite growth, resazurin; 48 h, promastigote): 780 nM
CC(=O)OC[C@@]1(C)[C@H]2CC[C@@H]3CN(Cc4ccccc4C)[C@@H](C4=CCOC4=O)C[C@H]3[C@]2(C)CC[C@H]1OC(C)=O  inhibition (unidentified human coronavirus; cytopathic effect; MRC5; 25 µM, 72 h): 71.4%
CCn1cc(C(=O)O)c(=O)c2cc(F)c(N3CCNCC3)cc21  MBC (Acinetobacter baumannii; microbial killing, broth dilution; BAA747): 16 µM
CO[C@@H](C(N)=O)[C@H](NC(=O)c1ccc(NC(=O)c2ccc(C#N)cc2)cc1)C(=O)Nc1ccc(C(=O)Nc2ccc(C(=O)Nc3ccc(C(=O)O)cc3)c(O)c2OC(C)C)cc1  MIC (Proteus mirabilis; microbial growth; DSM4479): 4 µg/mL (≈ 4.75 µM)
Cc1c(NN=C2SC(C(C#N)=Cc3ccc(Cl)cc3)=NC2=O)c(=O)n(-c2ccccc2)n1C  inhibition zone (Acinetobacter baumannii; microbial growth, well diffusion; 100000 µg/mL): 13 mm
Cc1cn([C@H]2C[C@H](N=[N+]=[N-])[C@@H](CO)O2)c(=O)[nH]c1=O  EC50 (Hepatitis C virus; viral replication, inhibitor; Huh-7; replicon): > 10000 nM
COC(=O)N[C@H](C(=O)N1CCC[C@H]1C(=O)Nc1cccc(C#CC#Cc2cccc(NC(=O)[C@@H]3CCCN3C(=O)[C@@H](NC(=O)OC)C(C)C)c2)c1)C(C)C  EC50 (Hepatitis C virus; viral replication, inhibitor, luciferase; Huh-5-2, GETYPE1B; 72 h, replicon): 0.121 nM
CC1(C)OC[C@@]2(C)[C@H]3CC[C@@H]4CN(Cc5ccc(I)cc5)[C@@H](C5=CCOC5=O)C[C@H]4[C@]3(C)CC[C@H]2O1  inhibition (unidentified human coronavirus; cytopathic effect; MRC5; 25 µM, 72 h): 87.2%
CCCCOC(=O)N[C@@H](CC(C)C)C(=O)N1CCC[C@H]1C(=O)Nc1ccc(C#CC#Cc2ccc(NC(=O)[C@@H]3CCCN3C(=O)[C@H](CC(C)C)NC(=O)OCCCC)cc2)cc1  EC50 (Hepatitis C virus; viral replication, inhibitor, luciferase; Huh-5-2, GETYPE1B; 72 h, replicon): > 10000 nM
N#CC(=Cc1cn(-c2ccccc2)nc1-c1ccccc1)C1=NC(=O)CS1  inhibition zone (Acinetobacter baumannii; microbial growth, well diffusion; 100000 µg/mL): 26 mm
CCCCCCC/C=C/C(=O)N1C(=O)/C(=C(\O)c2ccncc2)C(=O)C1CC(C)C (stereo not shown)  MIC (Proteus mirabilis; microbial growth; ATCC25933): > 200 µg/mL
Cc1c(NC(=O)CC2=NC(=O)CS2)c(=O)n(-c2ccccc2)n1C  inhibition zone (Acinetobacter baumannii; microbial growth, well diffusion; 100000 µg/mL): 26 mm
Nc1nc(NS(=O)(=O)c2ccccc2)nc(-c2ccc(F)cc2)c1-c1nc2ccccc2s1  IC50 (Enterovirus B; plaque formation; BGM, B4): 93 µg/mL
CCOC(=O)N[C@H](CC(C)C)C(=O)N1CCC[C@@H]1C(=O)Nc1cccc(C#CC#Cc2cccc(NC(=O)[C@H]3CCCN3C(=O)[C@@H](CC(C)C)NC(=O)OCC)c2)c1  EC50 (Hepatitis C virus; viral replication, inhibitor, luciferase; Huh-5-2, GETYPE1B; 72 h, replicon): 410 nM
CCOC(=O)c1cc(C#N)c(=O)n(NS(=O)(=O)c2ccc(C)cc2)c1N  IC50 (Enterovirus B; plaque formation; BGM, B4): 90 µg/mL
C/C(O)=C1\C(=O)C(CC(C)C)N(C(=O)C=Cc2ccccc2)C1=O (stereo not shown)  MIC (Proteus mirabilis; microbial growth; ATCC25933): > 200 µg/mL
C[C@]1(CO)[C@H]2CC[C@@H]3CN(Cc4ccc(F)c(Cl)c4)[C@@H](C4=CCOC4=O)C[C@H]3[C@]2(C)CC[C@H]1O  inhibition (unidentified human coronavirus; cytopathic effect; MRC5; 25 µM, 72 h): 20%
COC(=O)N[C@H](CC(C)C)C(=O)N1CCC[C@H]1C(=O)Nc1cccc(C#CC#Cc2cccc(NC(=O)[C@@H]3CCCN3C(=O)[C@@H](CC(C)C)NC(=O)OC)c2)c1  EC50 (Hepatitis C virus; viral replication, inhibitor, luciferase; Huh-5-2, GETYPE1B; 72 h, replicon): 0.0686 nM
Cc1ccc(CN2C[C@H]3CC[C@@H]4[C@]5(C)COC(C)(C)O[C@@H]5CC[C@@]4(C)[C@@H]3C[C@@H]2C2=CCOC2=O)cc1  inhibition (unidentified human coronavirus; cytopathic effect; MRC5; 25 µM, 72 h): 98.8%
Nc1nc(N)c2ncn([C@H]3O[C@H](CO)[C@@H](F)[C@@H]3F)c2n1  EC50 (Hepatitis C virus; viral replication, inhibitor; Huh-7; replicon): > 10000 nM
O=C(O)c1cn(C2CC2)c2cc(N3CCNCC3)c(F)cc2c1=O  MBC (Acinetobacter baumannii; microbial killing, broth dilution): 0.25 µg/mL
CC(=O)OC[C@@]1(C)[C@H]2CC[C@@H]3CN(Cc4cccc(Cl)c4)[C@@H](C4=CCOC4=O)C[C@H]3[C@]2(C)CC[C@H]1OC(C)=O  inhibition (unidentified human coronavirus; cytopathic effect; MRC5; 25 µM, 72 h): 116%
Nc1nc(Cl)c2ncn([C@@H]3O[C@H](COC(=O)c4ccccc4)[C@@H](F)[C@@H]3F)c2n1  EC50 (Hepatitis C virus; viral replication, inhibitor; Huh-7; replicon): 4700 nM
Cc1ccc(C(=O)CNc2nc(NS(=O)(=O)c3ccccc3)ncc2-c2nc3ccccc3s2)cc1  IC50 (Enterovirus B; plaque formation; BGM, B4): 90 µg/mL
Nc1nc(Cl)c2ncn([C@@H]3O[C@H](CO)[C@@H](F)[C@@H]3F)c2n1  EC50 (Hepatitis C virus; viral replication, inhibitor; Huh-7; replicon): > 10000 nM
C[C@@]12COCO[C@@H]1CC[C@]1(C)[C@@H]2CC[C@@H]2CN(Cc3ccc(F)cc3)[C@@H](C3=CCOC3=O)C[C@H]21  inhibition (unidentified human coronavirus; cytopathic effect; MRC5; 25 µM, 72 h): 32%
CCOC(=O)N[C@@H](C(=O)N1CCC[C@@H]1C(=O)Nc1ccc(C#CC#Cc2ccc(NC(=O)[C@H]3CCCN3C(=O)[C@H](NC(=O)OCC)C(C)C)cc2)cc1)C(C)C  EC50 (Hepatitis C virus; viral replication, inhibitor, luciferase; Huh-5-2, GETYPE1B; 72 h, replicon): > 10000 nM
CC(C)CN1C[C@H]2CC[C@@H]3[C@]4(C)COC(C)(C)O[C@@H]4CC[C@@]3(C)[C@@H]2C[C@@H]1C1=CCOC1=O  inhibition (unidentified human coronavirus; cytopathic effect; MRC5; 25 µM, 72 h): 28.6%
CCCCOC(=O)N[C@H](C(=O)N1CCC[C@H]1C(=O)Nc1cccc(C#CC#Cc2cccc(NC(=O)[C@@H]3CCCN3C(=O)[C@@H](NC(=O)OCCCC)[C@@H](C)CC)c2)c1)[C@H](C)CC  EC50 (Hepatitis C virus; viral replication, inhibitor, luciferase; Huh-5-2, GETYPE1B; 72 h, replicon): > 10000 nM
[N-]=[N+]=Nc1nc(N=[N+]=[N-])c2ncn([C@@H]3O[C@H](COC(=O)c4ccccc4)[C@@H](F)[C@@H]3F)c2n1  EC50 (Hepatitis C virus; viral replication, inhibitor; Huh-7; replicon): > 10000 nM
CCCCCCC/C=C/C(=O)N1C(=O)/C(=C(\O)c2ccc(O)cc2)C(=O)C1CC(C)C (stereo not shown)  MIC (Proteus mirabilis; microbial growth; ATCC25933): > 200 µg/mL
CC1(C)OC[C@@]2(C)[C@H]3CC[C@@H]4CN(Cc5ccc(C(F)(F)F)cc5)[C@@H](C5=CCOC5=O)C[C@H]4[C@]3(C)CC[C@H]2O1  inhibition (unidentified human coronavirus; cytopathic effect; MRC5; 25 µM, 72 h): 88.3%
O=[N+]([O-])c1ccc(O)c2ncccc12  IC50 (Acinetobacter baumannii; microbial growth; 19606): 560 nM
COC(=O)N[C@H](C(=O)N1CCC[C@H]1C(=O)Nc1ccc(C#CC#Cc2ccc(NC(=O)[C@@H]3CCCN3C(=O)[C@@H](NC(=O)OC)C(C)C)cc2)cc1)C(C)C  EC50 (Hepatitis C virus; viral replication, inhibitor, luciferase; Huh-5-2, GETYPE1B; 72 h, replicon): 10 nM
